{"source": "paper PMC7113734", "about": "(Antiviral Research, 2016)", "key": {"[1]": {"experiment": "Maximum tolerated dose, single oral administration", "type": "in vivo, Sprague-Dawley rats", "conditions": "single oral 750, 1000, 1500, 2000 mg/kg; rats", "summary_of_the_method": "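Single oral gavage in Sprague-Dawley rats, 8 per group (4 female, 4 male). Doses of 750, 1000, 1500 or 2000 mg/kg given in 5% DMSO/70% PEG400 in water, or 2000 mg/kg in 2% CMC-Na in water. Dose volume 10 mL/kg, or 20 mL/kg at 2000 mg/kg. Four-day observation after dosing: cageside and clinical signs, body weight, food consumption.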"}, "[2]": {"experiment": "Fourteen-day repeat dose toxicity study", "type": "in vivo, Sprague-Dawley rats", "conditions": "rats", "summary_of_the_method": "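Thirty-two Sprague-Dawley rats in four groups of 8, alongside a control article. Daily oral gavage for 14 days at 500, 1000 or 2000 mg/kg, given as suspension in 2% CMC-Na in water. Per group, 4 main animals necropsied Day 15 and 4 recovery animals Day 29. Blood for clinical pathology taken before sacrifice. Endpoints: clinical observations, body weight, food consumption, clinical chemistry, hematology, coagulation, urinalysis, organ weights, gross and microscopic pathology.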"}, "HIVIIIB": {"system": "HIVIIIB", "experiment": "Virucidal assay", "type": "cell-based, HIV-1", "conditions": "virions treated 20 min, washed, CEM-SS cells", "summary_of_the_method": "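Test compound incubated with undiluted HIV-1 IIIB for 20 min at 37 °C. Virus pelleted at 13,800 rpm, 4 °C, 90 min, then washed five times with culture medium. Pellet resuspended in RPMI to the predetermined titer of untreated virus and used to infect CEM-SS cells for 6 days at 37 °C/5% CO2. Infectivity read by XTT cell viability.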"}, "[3]": {"system": "influenza A virus type H1N1", "experiment": "DMID antiviral screening, influenza A", "type": "cell-based"}, "[4]": {"system": "Venezuelan equine encephalitis virus", "type": "cell-based"}, "tacaribe virus": {"system": "tacaribe virus", "experiment": "microbe, parasite or virus in culture", "type": "cell-based", "conditions": "Mammarenavirus tacaribeense"}, "rift valley fever virus": {"system": "rift valley fever virus", "experiment": "microbe, parasite or virus in culture", "type": "cell-based"}, "[5]": {"system": "respiratory syncytial virus", "experiment": "DMID antiviral screening, RSV", "type": "cell-based"}}, "note": "“And” between values parts separate entries of the source, which are not always exact repeats. Identical values can stand only once. “Also recorded” adds a separate entry of the source."}
{"smiles": "CCCC(=O)OCSc1ccccc1C(=O)NCCC(N)=O", "note": "[NS1040, ((2-((3-amino-3-oxopropyl)carbamoyl)phenyl)thio)methyl butyrate]", "values": [{"measurement": "toxicity in MTD study", "setting": "[1]", "result": "did not exhibit any toxicity at any dose"}, {"measurement": "urine observation in repeat dose study", "setting": "[2]; at the higher doses", "result": "cloudy urine samples were noted for some of the rats"}, {"measurement": "toxicity in repeat dose study", "setting": "[2]; oral 500, 1000, 2000 mg/kg for 14 consecutive days", "result": "no toxicity observed; also recorded: non-toxic"}, {"measurement": "concentration reducing infectivity of HIV virions (virucidal)", "setting": "HIVIIIB", "result": "50 µM and > 50 µM"}]}
{"smiles": "NC(=O)CCNC(=O)c1ccccc1S", "note": "[MDH-1-38, N-(3-amino-3-oxopropyl)-2-mercaptobenzamide]", "values": [{"measurement": "antiviral activity", "setting": "[3]", "result": "failed to show any activity"}, {"measurement": "antiviral activity", "setting": "[4]", "result": "failed to show any activity"}, {"measurement": "EC50", "setting": "tacaribe virus", "result": "~20", "unit": "µM"}, {"measurement": "EC50", "setting": "rift valley fever virus", "result": "~20", "unit": "µM"}, {"measurement": "antiviral activity", "setting": "[5]", "result": "failed to show any activity"}]}
